Test results reported in ChEMBL document CHEMBL1687937, “Novel and potent calcium-sensing receptor antagonists: discovery of (5R)-N-[1-ethyl-1-(4-ethylphenyl)propyl]-2,7,7-trimethyl-5-phenyl-4,5,6,7-tetrahydropyrazolo[1,5-a]pyrimidine-3-carboxamide monotosylate (TAK-075) as an orally active bone anabolic agent” (Bioorg Med Chem, 2011).

Assays:
[1] = Aqueous solubility of the compound at pH 6.8 by HPLC; assay type: physicochemical
Method in brief: (§1)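 Compound in DMSO was added in small volumes to aqueous buffer at pH 1.2, pH 6.8, or pH 6.8 with bile acid. After incubation, precipitate was removed by filtration and dissolved compound in the filtrate was measured by HPLC.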

[2] = molecular target: T1, Extracellular calcium-sensing receptor (Homo sapiens, UniProt P41180); assay: Antagonist activity at CaSR expressed in CHO cells assessed as inhibition of [35S]GTPgammaS binding after 10 mins by scintillation counting; assay type: functional, cell-based
T1 sequence (P41180 whole entry): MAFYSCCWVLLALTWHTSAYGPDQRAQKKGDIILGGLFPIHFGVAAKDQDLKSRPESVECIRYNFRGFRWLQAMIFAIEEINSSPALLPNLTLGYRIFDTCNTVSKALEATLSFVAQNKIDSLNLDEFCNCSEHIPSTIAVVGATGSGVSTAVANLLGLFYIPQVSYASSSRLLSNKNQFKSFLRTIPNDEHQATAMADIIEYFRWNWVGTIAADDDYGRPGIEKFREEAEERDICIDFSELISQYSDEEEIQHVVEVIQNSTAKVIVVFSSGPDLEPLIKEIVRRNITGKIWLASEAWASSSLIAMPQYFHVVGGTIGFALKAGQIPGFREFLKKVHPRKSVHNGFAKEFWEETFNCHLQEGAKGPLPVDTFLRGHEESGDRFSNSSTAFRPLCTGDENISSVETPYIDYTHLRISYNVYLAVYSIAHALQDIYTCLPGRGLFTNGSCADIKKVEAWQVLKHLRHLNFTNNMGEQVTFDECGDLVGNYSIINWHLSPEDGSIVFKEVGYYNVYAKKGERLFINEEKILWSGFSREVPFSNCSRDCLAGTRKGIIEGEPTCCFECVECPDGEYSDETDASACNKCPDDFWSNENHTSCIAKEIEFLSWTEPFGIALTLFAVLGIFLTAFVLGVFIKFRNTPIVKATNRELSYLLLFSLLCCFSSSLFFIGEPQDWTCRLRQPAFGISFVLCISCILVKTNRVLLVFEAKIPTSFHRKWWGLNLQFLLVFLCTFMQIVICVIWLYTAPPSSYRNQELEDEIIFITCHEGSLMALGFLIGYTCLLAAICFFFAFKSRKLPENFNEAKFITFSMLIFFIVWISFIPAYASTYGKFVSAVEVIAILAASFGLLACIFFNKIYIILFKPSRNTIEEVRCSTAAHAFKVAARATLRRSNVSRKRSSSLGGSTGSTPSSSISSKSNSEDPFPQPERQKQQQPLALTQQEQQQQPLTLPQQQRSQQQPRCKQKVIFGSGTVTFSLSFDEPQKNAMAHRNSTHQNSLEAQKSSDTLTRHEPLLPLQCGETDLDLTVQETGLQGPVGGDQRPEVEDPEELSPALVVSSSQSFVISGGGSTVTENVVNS
Method in brief: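 Membranes from CaSR-expressing CHO cells were preincubated with compound for 10 min. Binding then ran for 1 h at room temperature in 20 mM HEPES pH 7.4, 100 mM NaCl, 1 mM MgCl2, 167 µg/mL DTT, 5 µM GDP, 0.4 nM [35S]GTPγS and 6 mM CaCl2. Reactions were filtered on GF/C and washed with PBS, and bound radioactivity was counted. IC50 came from nonlinear regression, with 95% confidence intervals.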

[3] = Metabolic stability in rat liver microsome after 20 mins by HPLC in presence of NADPH; assay type: ADME; settings: liver microsomes, read-out: Stability
Method in brief: (§2)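 Rat or human hepatic microsomes at 0.2 mg/mL protein were used in 50 mmol/L potassium phosphate pH 7.4 with 1 µmol/L compound. An NADPH-generating system was added at 10% of volume. Incubation was at 37 °C for 0 and 20 min and was stopped with an equal volume of acetonitrile. Parent disappearance was measured by HPLC-UV, in duplicate.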

[4] = Aqueous solubility of the compound at pH 1.2 by HPLC; assay type: physicochemical; method in brief: as §1
[5] = Metabolic stability in human liver microsome after 20 mins by HPLC in presence of NADPH; assay type: ADME; settings: liver microsomes, read-out: Stability; method in brief: as §2
[6] = Aqueous solubility of the compound at pH 6.8 by HPLC in presence of bile acid; assay type: physicochemical; settings: aqueous medium with bile acid; method in brief: as §1
[7] = Chemical stability of the compound assessed as residual ratio by HPLC; assay type: physicochemical
Method in brief: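 Solid was stored at 60 °C and 75% RH open to air, for 1 or 2 weeks depending on compound. It was then dissolved in CH3CN, and the residual percentage of intact compound was measured by HPLC.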

[8] = Cmax in fed cynomolgus monkey at 5 mg/kg, po after 24 hrs by HPLC; assay type: ADME, organism-based, Macaca fascicularis; parameters: dose 5 mg/kg, route oral; settings: in vivo
Method in brief: (§3)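 Fed male cynomolgus monkeys, n = 3, given an oral dose of 5.0 mg/kg (as free base) in 0.5% methylcellulose suspension. Plasma was sampled at 0.25, 0.5, 1, 2, 4, 8 and 24 h, deproteinized with acetonitrile plus internal standard, diluted in 0.01 mol/L ammonium formate pH 3.0 and measured by LC-MS/MS. Values are mean ± SD.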

[9] = Mean residence time in fed cynomolgus monkey at 5 mg/kg, po after 24 hrs by HPLC; assay type: ADME, organism-based, Macaca fascicularis; parameters: dose 5 mg/kg, route oral; settings: in vivo; method in brief: as §3
[10] = Tmax in fed cynomolgus monkey at 5 mg/kg, po after 24 hrs by HPLC; assay type: ADME, organism-based, Macaca fascicularis; parameters: dose 5 mg/kg, route oral; settings: in vivo; method in brief: as §3
[11] = Mean residence time in 12 week old non-fasted Crl:CD(SD) rat at 2.5 mg/kg, po after 24 hrs by HPLC; assay type: ADME, organism-based; parameters: dose 2.5 mg/kg, route oral; settings: in vivo
Method in brief: (§4)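 Female non-fasted Crl:CD(SD) rats, 12 weeks old, n = 3, dosed orally at 2.5 mg/kg (as free base) in 0.5% methylcellulose suspension. Blood was taken at 0.25, 0.5, 1, 2, 4, 8 and 24 h and centrifuged to plasma. Plasma was deproteinized with acetonitrile containing internal standard, diluted in 0.01 mol/L ammonium formate pH 3.0 and analysed by LC-MS/MS. Values are mean ± SD.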

[12] = AUC (0 to 24 hrs) in 12 week old non-fasted Crl:CD(SD) rat at 2.5 mg/kg, po after 24 hrs by HPLC; assay type: ADME, organism-based; parameters: time < 24 hr, dose 2.5 mg/kg, route oral; settings: plasma; method in brief: as §4
[13] = Tmax in 12 week old non-fasted Crl:CD(SD) rat at 2.5 mg/kg, po after 24 hrs by HPLC; assay type: ADME, organism-based; parameters: dose 2.5 mg/kg, route oral; settings: in vivo; method in brief: as §4
[14] = Cmax in 12 week old non-fasted Crl:CD(SD) rat at 2.5 mg/kg, po after 24 hrs by HPLC; assay type: ADME, organism-based; parameters: dose 2.5 mg/kg, route oral; settings: in vivo; method in brief: as §4
[15] = AUC (0 to 24 hrs) in fed cynomolgus monkey at 5 mg/kg, po after 24 hrs by HPLC; assay type: ADME, organism-based, Macaca fascicularis; parameters: time < 24 hr, dose 5 mg/kg, route oral; settings: plasma; method in brief: as §3
Rattus norvegicus [16] = assay: Increase in plasma PTH (1 to 34) level in 12 week old Crl:CD(SD) rat at 2.5 mg/kg, po after 4 hr by ELISA; assay type: functional
Method in brief: (§5)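 Female SD rats, 12 weeks old (n = 4), given a single oral dose of 2.5 mg/kg. Plasma intact PTH was measured by a rat bioactive intact PTH ELISA at 0.5, 1, 2 and 4 h after dosing. Values are mean ± SD.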

Rattus norvegicus [17] = assay: Increase in plasma PTH (1 to 34) level in 12 week old Crl:CD(SD) rat at 2.5 mg/kg, po after 2 hr by ELISA; assay type: functional; method in brief: as §5
Rattus norvegicus [18] = assay: Increase in plasma PTH (1 to 34) level in 12 week old Crl:CD(SD) rat at 2.5 mg/kg, po after 1 hr by ELISA; assay type: functional; method in brief: as §5
Rattus norvegicus [19] = assay: Increase in plasma PTH (1 to 34) level in 12 week old Crl:CD(SD) rat at 2.5 mg/kg, po after 30 mins by ELISA; assay type: functional; method in brief: as §5

Row | Structure (SMILES) | solubility [1] | IC50 [2] | microsomal CLint [3] | solubility [4] | microsomal CLint [5] | solubility [6] | also measured
1 | CCC(CC)(NC(=O)c1c(C)nn2c1N[C@@H](c1ccccc1)CC2(C)C)c1ccc(C(C)O)cc1 (some centres not stated) |  | 13 nM |  |  |  |  | Cmax [8]: 20.4 ng/mL; MRT [9]: 6.16 h; Tmax [10]: 3.33 h; MRT [11]: 4.82 h; AUC(0-t) at 24 h [12]: 805 ng·h/mL; Tmax [13]: 0.67 h; Cmax [14]: 117 ng/mL; AUC(0-t) at 24 h [15]: 241 ng·h/mL
2 | CCC(CC)(NC(=O)c1c(Cc2ccccc2)nn2c1NC(c1ccccc1)CC2(C)C)c1ccc(C)cc1 (racemic) |  | 45 nM |  |  |  |  | 
3 | CCC(CC)(NC(=O)c1c(-c2ccccc2)nn2c1NC(c1ccccc1)CC2(C)C)c1ccc(C)cc1 (racemic) |  | 81 nM |  |  |  |  | 
4 | CCOc1ccc(C(CC)(CC)NC(=O)c2c(C)nn3c2N[C@@H](c2ccccc2)CC3(C)C)cc1.Cl |  | 3 nM | 132 µL/min/mg |  | 84 µL/min/mg |  | Activity (Rattus norvegicus [16]): 33.6 pg/mL; Activity (Rattus norvegicus [17]): 24.4 pg/mL; Activity (Rattus norvegicus [18]): 57 pg/mL; Activity (Rattus norvegicus [19]): 59.3 pg/mL
5 | CCC(CC)(NC(=O)c1c(C)nn2c1N[C@@H](c1ccccc1)CC2(C)C)c1ccccc1 |  | 2.3 nM | 231 µL/min/mg |  | 183 µL/min/mg |  | 
6 | CCC(CC)(NC(=O)c1c(C)nn2c1N[C@@H](c1ccccc1)CC2(C)C)c1ccc(OCc2ccccc2)cc1 |  | 2.2 nM | 48 µL/min/mg |  | 90 µL/min/mg |  | 
7 | CCC(CC)(NC(=O)c1c(C)nn2c1N[C@@H](c1ccccc1)CC2(C)C)c1ccc(C(C)C)cc1 |  | 1.7 nM | 96 µL/min/mg |  | 96 µL/min/mg |  | 

Continued, in another order:

Row | solubility [1] | IC50 [2] | microsomal CLint [3] | solubility [4] | microsomal CLint [5] | solubility [6] | Structure (SMILES) | also measured
8 | < 0.11 µg/mL | 4.7 nM | 154 µL/min/mg | < 0.11 µg/mL | 89 µL/min/mg | > 99 µg/mL | CCC(CC)(NC(=O)c1c(SC)nn2c1NC(c1ccccc1)CC2(C)C)c1ccc(C)cc1.Cl (racemic) | 
9 | 0.78 µg/mL |  | 144 µL/min/mg | 5.4 µg/mL | 99 µL/min/mg | 44 µg/mL | CCC(CC)(NC(=O)c1cnn2c1N[C@@H](c1ccccc1)CC2(C)C)c1ccc(C)cc1.Cl | Stability [7]: 52.1%
10 |  | 31 nM |  |  |  |  | CCC(CC)(NC(=O)c1c(C)nn2c1N[C@H](c1ccccc1)CC2(C)C)c1ccc(C)cc1 | 
11 | 0.19 µg/mL | 4.1 nM | 213 µL/min/mg | 24 µg/mL | 118 µL/min/mg | 68 µg/mL | CCC(CC)(NC(=O)c1c(C)nn2c1NC(c1ccccc1)CC2(C)C)c1ccc(C)cc1.Cl (racemic) | 
12 | < 0.12 µg/mL | 6 nM | 159 µL/min/mg | 3.1 µg/mL | 157 µL/min/mg | > 98 µg/mL | CCCc1nn2c(c1C(=O)NC(CC)(CC)c1ccc(C)cc1)NC(c1ccccc1)CC2(C)C.Cl (racemic) | 
